Measurements: ChEMBL document CHEMBL3784971, “Synthesis, characterization, antimicrobial and biofilm inhibitory studies of new esterquats” (Bioorg Med Chem Lett, 2016)

Columns and labels:
Staphylococcus aureus [1] = experiment: Antimicrobial activity against Staphylococcus aureus MTCC 96 assessed as growth inhibition after 24 hrs by agar well diffusion method; assay type: functional; settings: MTCC 96, 24 h
Bacillus subtilis [2] = experiment: Antimicrobial activity against Bacillus subtilis MTCC 121 assessed as growth inhibition after 24 hrs by agar well diffusion method; assay type: functional; settings: MTCC 121, 24 h
Staphylococcus aureus [3] = experiment: Antimicrobial activity against Staphylococcus aureus MLS16 MTCC 2940 assessed as growth inhibition after 24 hrs by agar well diffusion method; assay type: functional; settings: MLS16 MTCC 2940, 24 h
Micrococcus luteus [4] = experiment: Antimicrobial activity against Micrococcus luteus MTCC 2470 assessed as growth inhibition after 24 hrs by agar well diffusion method; assay type: functional; settings: MTCC 2470, 24 h
Raoultella planticola [5] = experiment: Antimicrobial activity against Klebsiella planticola MTCC 530 assessed as growth inhibition after 24 hrs by agar well diffusion method; assay type: functional; settings: MTCC 530, 24 h
Escherichia coli [6] = experiment: Antimicrobial activity against Escherichia coli MTCC 739 assessed as growth inhibition after 24 hrs by agar well diffusion method; assay type: functional; settings: MTCC 739, 24 h
Pseudomonas aeruginosa = experiment: Antimicrobial activity against Pseudomonas aeruginosa MTCC 2453 assessed as growth inhibition after 24 hrs by agar well diffusion method; assay type: functional; settings: MTCC 2453, 24 h
Candida albicans [7] = experiment: Antimicrobial activity against Candida albicans MTCC 3017 assessed as growth inhibition after 24 hrs by agar well diffusion method; assay type: functional; settings: MTCC 3017, 24 h
Candida albicans [8] = experiment: Antimicrobial activity against Candida albicans MTCC 183 assessed as growth inhibition after 24 hrs by agar well diffusion method; assay type: functional; settings: MTCC 183, 24 h
Candida albicans [9] = experiment: Antimicrobial activity against Candida albicans MTCC 227 assessed as growth inhibition after 24 hrs by agar well diffusion method; assay type: functional; settings: MTCC 227, 24 h
Candida albicans [10] = experiment: Antimicrobial activity against Candida albicans MTCC 854 assessed as growth inhibition after 24 hrs by agar well diffusion method; assay type: functional; settings: MTCC 854, 24 h
Candida albicans [11] = experiment: Antimicrobial activity against Candida albicans MTCC 1637 assessed as growth inhibition after 24 hrs by agar well diffusion method; assay type: functional; settings: MTCC 1637, 24 h
Candida albicans [12] = experiment: Antimicrobial activity against Candida albicans MTCC 3018 assessed as growth inhibition after 24 hrs by agar well diffusion method; assay type: functional; settings: MTCC 3018, 24 h
Candida albicans [13] = experiment: Antimicrobial activity against Candida albicans MTCC 3958 assessed as growth inhibition after 24 hrs by agar well diffusion method; assay type: functional; settings: MTCC 3958, 24 h
Candida albicans [14] = experiment: Antimicrobial activity against Candida albicans MTCC 4748 assessed as growth inhibition after 24 hrs by agar well diffusion method; assay type: functional; settings: MTCC 4748, 24 h
Candida albicans [15] = experiment: Antimicrobial activity against Candida albicans MTCC 7315 assessed as growth inhibition after 24 hrs by agar well diffusion method; assay type: functional; settings: MTCC 7315, 24 h
Candida parapsilosis [16] = experiment: Antimicrobial activity against Candida parapsilosis MTCC 1744 assessed as growth inhibition after 24 hrs by agar well diffusion method; assay type: functional; settings: Lodderomyces parapsilosis, MTCC 1744, 24 h
[Candida] aaseri [17] = Antimicrobial activity against Candida aaseri MTCC 1962 assessed as growth inhibition after 24 hrs by agar well diffusion method; assay type: functional; settings: Yamadazyma aaseri, MTCC 1962, 24 h
Nakaseomyces glabratus [18] = experiment: Antimicrobial activity against Candida glabrata MTCC 3019 assessed as growth inhibition after 24 hrs by agar well diffusion method; assay type: functional; settings: MTCC 3019, 24 h
Pichia kudriavzevii [19] = experiment: Antimicrobial activity against Candida krusei MTCC 3020 assessed as growth inhibition after 24 hrs by agar well diffusion method; assay type: functional; settings: MTCC 3020, 24 h
Pichia sporocuriosa [20] = experiment: Antimicrobial activity against Issatchenkia hanoiensis MTCC 4755 assessed as growth inhibition after 24 hrs by agar well diffusion method; assay type: functional; settings: MTCC 4755, 24 h
Staphylococcus aureus [21] = experiment: Bactericidal activity against Staphylococcus aureus MTCC 96 after 24 hrs by serial dilution method; assay type: functional; settings: MTCC 96, 24 h
Bacillus subtilis [22] = experiment: Bactericidal activity against Bacillus subtilis MTCC 121 after 24 hrs by serial dilution method; assay type: functional; settings: MTCC 121, 24 h
Staphylococcus aureus [23] = experiment: Bactericidal activity against Staphylococcus aureus MLS16 MTCC 2940 after 24 hrs by serial dilution method; assay type: functional; settings: MLS16 MTCC 2940, 24 h
Micrococcus luteus [24] = experiment: Bactericidal activity against Micrococcus luteus MTCC 2470 after 24 hrs by serial dilution method; assay type: functional; settings: MTCC 2470, 24 h
Raoultella planticola [25] = experiment: Bactericidal activity against Klebsiella planticola MTCC 530 after 24 hrs by serial dilution method; assay type: functional; settings: MTCC 530, 24 h
Escherichia coli [26] = experiment: Bactericidal activity against Escherichia coli MTCC 739 after 24 hrs by serial dilution method; assay type: functional; settings: MTCC 739, 24 h
Candida albicans [27] = experiment: Fungicidal activity against Candida albicans MTCC 3017 after 24 hrs by serial dilution method; assay type: functional; settings: MTCC 3017, 24 h
Candida albicans [28] = experiment: Fungicidal activity against Candida albicans MTCC 183 after 24 hrs by serial dilution method; assay type: functional; settings: MTCC 183, 24 h
Candida albicans [29] = experiment: Fungicidal activity against Candida albicans MTCC 227 after 24 hrs by serial dilution method; assay type: functional; settings: MTCC 227, 24 h
Candida albicans [30] = experiment: Fungicidal activity against Candida albicans MTCC 854 after 24 hrs by serial dilution method; assay type: functional; settings: MTCC 854, 24 h
Candida albicans [31] = experiment: Fungicidal activity against Candida albicans MTCC 1637 after 24 hrs by serial dilution method; assay type: functional; settings: MTCC 1637, 24 h
Candida albicans [32] = experiment: Fungicidal activity against Candida albicans MTCC 3018 after 24 hrs by serial dilution method; assay type: functional; settings: MTCC 3018, 24 h
Candida albicans [33] = experiment: Fungicidal activity against Candida albicans MTCC 3958 after 24 hrs by serial dilution method; assay type: functional; settings: MTCC 3958, 24 h
Candida albicans [34] = experiment: Fungicidal activity against Candida albicans MTCC 4748 after 24 hrs by serial dilution method; assay type: functional; settings: MTCC 4748, 24 h
Candida albicans [35] = experiment: Fungicidal activity against Candida albicans MTCC 7315 after 24 hrs by serial dilution method; assay type: functional; settings: MTCC 7315, 24 h
Candida parapsilosis [36] = experiment: Fungicidal activity against Candida parapsilosis MTCC 1744 after 24 hrs by serial dilution method; assay type: functional; settings: Lodderomyces parapsilosis, MTCC 1744, 24 h
[Candida] aaseri [37] = Fungicidal activity against Candida aaseri MTCC 1962 after 24 hrs by serial dilution method; assay type: functional; settings: Yamadazyma aaseri, MTCC 1962, 24 h
Nakaseomyces glabratus [38] = experiment: Fungicidal activity against Candida glabrata MTCC 3019 after 24 hrs by serial dilution method; assay type: functional; settings: MTCC 3019, 24 h
Pichia kudriavzevii [39] = experiment: Fungicidal activity against Candida krusei MTCC 3020 after 24 hrs by serial dilution method; assay type: functional; settings: MTCC 3020, 24 h
Pichia sporocuriosa [40] = experiment: Fungicidal activity against Issatchenkia hanoiensis MTCC 4755 after 24 hrs by serial dilution method; assay type: functional; settings: MTCC 4755, 24 h
Staphylococcus aureus [41] = experiment: Antibiofilm activity against Staphylococcus aureus MTCC 96 after 24 hrs by crystal violet staining based assay; assay type: functional, organism-based; settings: MTCC 96, 24 h
Method in brief: (§1)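 Biofilm inhibition tested for amine esters and esterquats. IC50 values (µg/mL) are the mean of three determinations, with ciprofloxacin as reference.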

Bacillus subtilis [42] = experiment: Antibiofilm activity against Bacillus subtilis MTCC 121 after 24 hrs by crystal violet staining based assay; assay type: functional, organism-based; settings: MTCC 121, 24 h; method in brief: as §1
Staphylococcus aureus [43] = experiment: Antibiofilm activity against Staphylococcus aureus MLS16 MTCC 2940 after 24 hrs by crystal violet staining based assay; assay type: functional, organism-based; settings: MLS16 MTCC 2940, 24 h; method in brief: as §1
Micrococcus luteus [44] = experiment: Antibiofilm activity against Micrococcus luteus MTCC 2470 after 24 hrs by crystal violet staining based assay; assay type: functional, organism-based; settings: MTCC 2470, 24 h; method in brief: as §1

## COC(=O)CCCCCCCCCC[N+](C)(C1CCCCC1)C1CCCCC1.[Cl-]
Staphylococcus aureus [1]
  MIC: 3.9 µg/mL
Bacillus subtilis [2]
  MIC: 7.8 µg/mL
Staphylococcus aureus [3]
  MIC: 3.9 µg/mL
Micrococcus luteus [4]
  MIC: 7.8 µg/mL
Raoultella planticola [5]
  MIC: > 125 µg/mL
Escherichia coli [6]
  MIC: > 125 µg/mL
Pseudomonas aeruginosa
  MIC: > 125 µg/mL
Candida albicans [7]
  MIC: 15.6 µg/mL
Candida albicans [8]
  MIC: 15.6 µg/mL
Candida albicans [9]
  MIC: 15.6 µg/mL
Candida albicans [10]
  MIC: 31.2 µg/mL
Candida albicans [11]
  MIC: 31.2 µg/mL
Candida albicans [12]
  MIC: 15.6 µg/mL
Candida albicans [13]
  MIC: 15.6 µg/mL
Candida albicans [14]
  MIC: 15.6 µg/mL
Candida albicans [15]
  MIC: 15.6 µg/mL
Candida parapsilosis [16]
  MIC: 15.6 µg/mL
[Candida] aaseri [17]
  MIC: 15.6 µg/mL
Nakaseomyces glabratus [18]
  MIC: 31.2 µg/mL
Pichia kudriavzevii [19]
  MIC: 31.2 µg/mL
Pichia sporocuriosa [20]
  MIC: 15.6 µg/mL
Staphylococcus aureus [21]
  MBC: 7.8 µg/mL
Bacillus subtilis [22]
  MBC: 15.6 µg/mL
Staphylococcus aureus [23]
  MBC: 7.8 µg/mL
Micrococcus luteus [24]
  MBC: 7.8 µg/mL
Raoultella planticola [25]
  MBC: > 125 µg/mL
Escherichia coli [26]
  MBC: > 125 µg/mL
Candida albicans [27]
  MFC: 31.2 µg/mL
Candida albicans [28]
  MFC: 62.5 µg/mL
Candida albicans [29]
  MFC: 31.2 µg/mL
Candida albicans [30]
  MFC: 31.2 µg/mL
Candida albicans [31]
  MFC: 31.2 µg/mL
Candida albicans [32]
  MFC: 62.5 µg/mL
Candida albicans [33]
  MFC: 31.2 µg/mL
Candida albicans [34]
  MFC: 31.2 µg/mL
Candida albicans [35]
  MFC: 31.2 µg/mL
Candida parapsilosis [36]
  MFC: 62.5 µg/mL
[Candida] aaseri [37]
  MFC: 31.2 µg/mL
Nakaseomyces glabratus [38]
  MFC: 62.5 µg/mL
Pichia kudriavzevii [39]
  MFC: 62.5 µg/mL
Pichia sporocuriosa [40]
  MFC: 31.2 µg/mL
Staphylococcus aureus [41]
  IC50: 2.5 µg/mL
Bacillus subtilis [42]
  IC50: 4.4 µg/mL
Staphylococcus aureus [43]
  IC50: 3.6 µg/mL
Micrococcus luteus [44]
  IC50: 2.5 µg/mL

## CCCCCCCCCCCCCCCCCCNCCCCCCCCCCC(=O)OC
Staphylococcus aureus [1]
  MIC: > 125 µg/mL
Bacillus subtilis [2]
  MIC: > 125 µg/mL
Staphylococcus aureus [3]
  MIC: > 125 µg/mL
Micrococcus luteus [4]
  MIC: > 125 µg/mL
Raoultella planticola [5]
  MIC: > 125 µg/mL
Escherichia coli [6]
  MIC: > 125 µg/mL
Pseudomonas aeruginosa
  MIC: > 125 µg/mL
Candida albicans [7]
  MIC: > 125 µg/mL
Staphylococcus aureus [21]
  MBC: > 125 µg/mL
Bacillus subtilis [22]
  MBC: > 125 µg/mL
Staphylococcus aureus [23]
  MBC: > 125 µg/mL
Micrococcus luteus [24]
  MBC: > 125 µg/mL
Raoultella planticola [25]
  MBC: > 125 µg/mL
Escherichia coli [26]
  MBC: > 125 µg/mL

## CCCCCCCCCCCC[N+](C)(CCCCCCCCCCC(=O)OC)CCCCCCCCCCC(=O)OC.[Cl-]
Staphylococcus aureus [1]
  MIC: > 125 µg/mL
Bacillus subtilis [2]
  MIC: > 125 µg/mL
Staphylococcus aureus [3]
  MIC: > 125 µg/mL
Micrococcus luteus [4]
  MIC: > 125 µg/mL
Raoultella planticola [5]
  MIC: > 125 µg/mL
Escherichia coli [6]
  MIC: > 125 µg/mL
Pseudomonas aeruginosa
  MIC: > 125 µg/mL
Candida albicans [7]
  MIC: > 125 µg/mL
Staphylococcus aureus [21]
  MBC: > 125 µg/mL
Bacillus subtilis [22]
  MBC: > 125 µg/mL
Staphylococcus aureus [23]
  MBC: > 125 µg/mL
Micrococcus luteus [24]
  MBC: > 125 µg/mL
Raoultella planticola [25]
  MBC: > 125 µg/mL
Escherichia coli [26]
  MBC: > 125 µg/mL
